These results are taken from ChEMBL document CHEMBL3871300, “Synthesis and evaluation of the anti-proliferative activity of diaryl-3-pyrrolin-2-ones and fused analogs” (Bioorg Med Chem Lett, 2017).

Where only a bound is given, the exact number is not on record here.

Broadly, the IC50 is the concentration needed to halve the response being measured. The low end stands for higher potency, the high end for lower potency.

Assay [1] in a line: Antiproliferative activity against human U937 cells after 48 hrs by MTT assay. As to conditions: U-937, 48 h. The format is functional, cell-based. The essentials: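 Human promonocytic U-937 cells exposed to compound for 48 h, then MTT added as an indirect viability read-out via mitochondrial activity. IC50 taken as the concentration reducing viability to 50% of mock-treated cells. Values averaged from at least three independent runs, each with eight replicates, with standard errors; n gives the number of independent runs.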
(Formazan colour is commonly taken as a measure of viable cells.)

Assay [2] in a line: Cytotoxicity against human U937 cells assessed as cell viability at antiproliferative IC50 after 48 hrs by trypan exclusion assay. Format: functional, U-937.

Take `Cn1cc(C2=C(c3ccccc3)CNC2=O)c2ccccc21`: the IC50 in assay [1] was more than 100 µM. The same measure, in the same setting: for `COc1cc2c3c(c4cc(OC)c(OC)cc4c2cc1OC)C(=O)NC3` the value was more than 100 µM; for `COc1cc2c3c(c4c5ccccc5n(C)c4c2cc1OC)C(=O)NC3`, 48 µM; for `COc1cc(C2=C(c3ccccc3)CNC2=O)cc(OC)c1OC`, 33 µM.

In the case of `COc1ccc(C2=C(c3cn(C)c4ccccc34)CNC2=O)cc1OC`, in assay [1], the IC50 was more than 100 µM.

Compound `COc1cc(C2=C(c3ccccc3)C(=O)NC2)cc(OC)c1OC` registered an IC50 in assay [1] of 84 µM. That is a double-digit micromolar value. Turning to `COc1ccc(C2=C(c3cn(C)c4ccccc34)C(=O)NC2)cc1OC`, the Activity in assay [2] was found to be 61%. Besides, the IC50 in assay [1] is 10 µM.

On to `COc1ccc(C2=C(c3ccc(OC)c(OC)c3)C(=O)NC2)cc1OC`, for which, in assay [1], the IC50 was determined as 57 µM. The same measure, in the same setting: for `COc1cc(C2=CC(=O)NC2)cc(OC)c1OC` the value was more than 100 µM.

For `COc1cc(C2=C(c3cc(OC)c(OC)c(OC)c3)C(=O)NC2)cc(OC)c1OC`, in assay [2], the Activity worked out at 51%. In assay [1], this compound gave an IC50 of 11 µM. In the case of `Cn1cc(C2=CC(=O)NC2)c2ccccc21`, the IC50 in assay [1] is more than 100 µM. Same read-out and setting: for `COc1ccc(C2=C(c3ccc(OC)cc3)C(=O)NC2)cc1` the value was 13 µM.

As to `COc1cc(C2=C(c3cn(C)c4ccccc34)C(=O)NC2)cc(OC)c1OC`, in assay [1], it took 38 µM to reach half-maximal inhibition (IC50).

In assay [1], `COc1ccc(C2=CC(=O)NC2)cc1OC` showed an IC50 of more than 100 µM.
